Measurements from ChEMBL document CHEMBL1649147, “Antistaphylococcal activity of dihydrophthalazine antifolates, a family of novel antibacterial drugs” (2009).
Values after ≈ are worked out from the molar mass of the structure shown.

Key:
[1] = tested on: Staphylococcus epidermidis; test: Antibacterial activity against methicillin-resistant, Linezolid non-susceptible coagulase-negative Staphylococcus epidermidis 345 by agar dilution method; type: functional
Staphylococcus aureus [2] = test: Antibacterial activity against Tmp-resistant Staphylococcus aureus by agar dilution method; type: functional
In short: (§1)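 MICs by agar dilution on Mueller-Hinton agar following CLSI guidelines. S. aureus ATCC 29213 and E. faecalis ATCC 29212 were run as quality controls with each set, and test-strain MICs were kept only if control MICs fell within acceptable ranges.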

Staphylococcus aureus [3] = test: Antibacterial activity against methicillin-susceptible Staphylococcus aureus 505 by broth macrodilution method; type: functional
Staphylococcus aureus [4] = test: Antibacterial activity against methicillin-susceptible Staphylococcus aureus by agar dilution method; type: functional
In short: (§2)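 Agar dilution on Mueller-Hinton agar per CLSI guidelines. S. aureus ATCC 29213 and E. faecalis ATCC 29212 were run with each set, and test MICs were accepted only when the control strains fell within acceptable ranges.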

[5] = tested on: coagulase-negative staphylococci; test: Antibacterial activity against methicillin-resistant coagulase-negative staphylococci by agar dilution method
[6] = tested on: Staphylococcus epidermidis; test: Antibacterial activity against methicillin-resistant, vancomycin-intermediate coagulase-negative Staphylococcus epidermidis 225 after 11 passages by agar dilution method; type: functional
In short: (§3)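 Daily serial passage for up to 50 days at 35°C for 24 h in 1 ml MHB. […] Each transfer used 10 µl from the tube nearest the MIC (1–2 dilutions below) with the same turbidity as the drug-free control. […] MICs were measured by agar dilution, with changes given as log2 steps.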

Staphylococcus aureus [7] = test: Antibacterial activity against methicillin-resistant Staphylococcus aureus ATCC 43300 after 9 passages by agar dilution method; type: functional; settings: ATCC43300
In short: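 Serial passage under drug. Inoculum was ~1 × 10^6 CFU/ml from overnight MHA growth, in 1 ml MHB at 35°C for 24 h. Drug ranged from 4 log2 steps above to 3 log2 steps below the MIC. […] MIC change is given as log2 steps.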

Staphylococcus aureus [8] = test: Antibacterial activity against methicillin-resistant and vancomycin-resistant Staphylococcus aureus VRS1 by agar dilution method; type: functional; in short: as §2
[9] = tested on: coagulase-negative staphylococci; test: Antibacterial activity against Tmp-resistant coagulase-negative staphylococci by agar dilution method
[10] = tested on: Staphylococcus epidermidis; test: Antibacterial activity against methicillin-resistant coagulase-negative Staphylococcus epidermidis 345 by broth macrodilution method; type: functional
[11] = tested on: Staphylococcus epidermidis; test: Antibacterial activity against methicillin-resistant, vancomycin-intermediate coagulase-negative Staphylococcus epidermidis 225 by agar dilution method; type: functional; in short: as §2
[12] = tested on: Staphylococcus epidermidis; test: Antibacterial activity against methicillin-susceptible coagulase-negative Staphylococcus epidermidis 057 after 9 passages by agar dilution method; type: functional; in short: as §3
[13] = tested on: Staphylococcus epidermidis; test: Antibacterial activity against methicillin-resistant coagulase-negative Staphylococcus epidermidis 225 by broth macrodilution method; type: functional
Staphylococcus aureus [14] = test: Antibacterial activity against vancomycin-resistant Staphylococcus aureus VRS1 by broth macrodilution method; type: functional
In short: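 Michigan VRSA strain, one of 12 staphylococci later used in time-kill studies. MIC was determined by broth macrodilution and reported in μg/ml.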

[15] = tested on: Staphylococcus epidermidis; test: Antibacterial activity against methicillin-resistant, Linezolid non-susceptible coagulase-negative Staphylococcus epidermidis 345 after 9 passages by agar dilution method; type: functional; in short: as §3
Staphylococcus aureus [16] = test: Antibacterial activity against methicillin-susceptible, vancomycin-intermediate Staphylococcus aureus 505 after 9 passages by agar dilution method; type: functional; in short: as §3
[17] = tested on: coagulase-negative staphylococci; test: Antibacterial activity against methicillin-susceptible coagulase-negative staphylococci by agar dilution method
[18] = tested on: Staphylococcus epidermidis; test: Antibacterial activity against methicillin-resistant coagulase-negative Staphylococcus epidermidis 197 after 12 passages by agar dilution method; type: functional; in short: as §3
Staphylococcus aureus [19] = test: Antibacterial activity against methicillin-susceptible, vancomycin-intermediate Staphylococcus aureus 505 by broth macrodilution method; type: functional
Staphylococcus aureus [20] = test: Antibacterial activity against methicillin-resistant Staphylococcus aureus 145 by broth macrodilution method; type: functional
[21] = tested on: Staphylococcus epidermidis; test: Antibacterial activity against methicillin-resistant coagulase-negative Staphylococcus epidermidis 197 by broth macrodilution method; type: functional
Staphylococcus aureus [22] = test: Antibacterial activity against Tmp-susceptible coagulase-negative Staphylococcus aureus by agar dilution method; type: functional; in short: as §1
[23] = tested on: Staphylococcus epidermidis; test: Antibacterial activity against methicillin-susceptible coagulase-negative Staphylococcus epidermidis 051 by broth macrodilution method; type: functional
Staphylococcus aureus [24] = test: Antibacterial activity against methicillin-resistant Staphylococcus aureus ATCC 43300 by broth macrodilution method; type: functional; settings: ATCC43300
Staphylococcus aureus [25] = test: Antibacterial activity against methicillin-resistant Staphylococcus aureus 145 after 10 passages by agar dilution method; type: functional
Staphylococcus aureus [26] = test: Antibacterial activity against Tmp-susceptible Staphylococcus aureus by agar dilution method; type: functional; in short: as §1
[27] = tested on: Staphylococcus epidermidis; test: Antibacterial activity against methicillin-susceptible coagulase-negative Staphylococcus epidermidis 057 by broth macrodilution method; type: functional
[28] = tested on: Staphylococcus epidermidis; test: Antibacterial activity against methicillin-resistant coagulase-negative Staphylococcus epidermidis 074 by broth macrodilution method; type: functional
Staphylococcus aureus [29] = test: Antibacterial activity against methicillin-resistant Staphylococcus aureus 507 by broth macrodilution method; type: functional
[30] = tested on: Staphylococcus epidermidis; test: Antibacterial activity against methicillin-susceptible coagulase-negative Staphylococcus epidermidis 051 after 9 passages by agar dilution method; type: functional; in short: as §3
Staphylococcus aureus [31] = test: Antibacterial activity against methicillin-susceptible Staphylococcus aureus ATCC 29213 by broth macrodilution method; type: functional; settings: ATCC29213
Staphylococcus aureus [32] = test: Antibacterial activity against methicillin-resistant Staphylococcus aureus by agar dilution method; type: functional; in short: as §2
[33] = tested on: coagulase-negative staphylococci; test: Antibacterial activity against Tmp-susceptible coagulase-negative staphylococci by agar dilution method
Staphylococcus aureus [34] = test: Antibacterial activity against methicillin-susceptible Staphylococcus aureus ATCC 29213 after 9 passages by agar dilution method; type: functional; settings: ATCC29213; in short: as §3
[35] = tested on: Staphylococcus epidermidis; test: Antibacterial activity against methicillin-resistant, vancomycin-intermediate coagulase-negative Staphylococcus epidermidis 225 after 50 passages by agar dilution method; type: functional; in short: as §3
Staphylococcus aureus [36] = test: Antibacterial activity against methicillin-susceptible, vancomycin-intermediate Staphylococcus aureus 505 after 50 passages by agar dilution method; type: functional; in short: as §3

CO[C@H]1/C=C/O[C@@]2(C)Oc3c(C)c(O)c4c(O)c(c(/C=N/N5CCN(C)CC5)c(O)c4c3C2=O)NC(=O)/C(C)=C\C=C\[C@H](C)[C@H](O)[C@@H](C)[C@@H](O)[C@@H](C)[C@H](OC(C)=O)[C@@H]1C [RIFAMPIN]
MIC [1]: 0.008 µg/mL (≈ 0.00972 µM)
MIC50 (Staphylococcus aureus [2]): 0.008 µg/mL (≈ 0.00972 µM)
MIC90 (Staphylococcus aureus [2]): > 16 µg/mL
MIC (Staphylococcus aureus [3]): 0.03 µg/mL (≈ 0.0365 µM)
MIC50 (Staphylococcus aureus [4]): 0.008 µg/mL (≈ 0.00972 µM)
MIC90 (Staphylococcus aureus [4]): 0.016 µg/mL (≈ 0.0194 µM)
MIC50 [5]: 0.008 µg/mL (≈ 0.00972 µM)
MIC90 [5]: 2 µg/mL (≈ 2.43 µM)
MIC [6]: > 128 µg/mL
MIC (Staphylococcus aureus [7]): > 128 µg/mL
MIC (Staphylococcus aureus [8]): > 32 µg/mL
MIC50 [9]: 0.008 µg/mL (≈ 0.00972 µM)
MIC90 [9]: > 16 µg/mL
MIC [10]: 0.016 µg/mL (≈ 0.0194 µM)
MIC [11]: 0.016 µg/mL (≈ 0.0194 µM)
MIC [12]: > 128 µg/mL
MIC [13]: 0.03 µg/mL (≈ 0.0365 µM)
MIC (Staphylococcus aureus [14]): > 128 µg/mL
MIC [15]: > 128 µg/mL
MIC (Staphylococcus aureus [16]): > 128 µg/mL
MIC [17]: ≤ 0.004 µg/mL
MIC90 [17]: 0.016 µg/mL (≈ 0.0194 µM)
MIC [18]: > 128 µg/mL
MIC (Staphylococcus aureus [19]): 0.016 µg/mL (≈ 0.0194 µM)
MIC (Staphylococcus aureus [20]): 0.008 µg/mL (≈ 0.00972 µM)
MIC [21]: 0.03 µg/mL (≈ 0.0365 µM)
MIC (Staphylococcus aureus [22]): ≤ 0.004 µg/mL
MIC [23]: 0.016 µg/mL (≈ 0.0194 µM)
MIC (Staphylococcus aureus [24]): 0.004 µg/mL (≈ 0.00486 µM)
MIC (Staphylococcus aureus [25]): > 128 µg/mL
MIC50 (Staphylococcus aureus [26]): 0.016 µg/mL (≈ 0.0194 µM)
MIC90 (Staphylococcus aureus [26]): 0.016 µg/mL (≈ 0.0194 µM)
MIC [27]: 0.03 µg/mL (≈ 0.0365 µM)
MIC [28]: 0.03 µg/mL (≈ 0.0365 µM)
MIC (Staphylococcus aureus [29]): 4 µg/mL (≈ 4.86 µM)
MIC [30]: > 128 µg/mL
MIC (Staphylococcus aureus [31]): 0.008 µg/mL (≈ 0.00972 µM)
MIC50 (Staphylococcus aureus [32]): 0.016 µg/mL (≈ 0.0194 µM)
MIC90 (Staphylococcus aureus [32]): 0.016 µg/mL (≈ 0.0194 µM)
MIC50 [33]: 0.008 µg/mL (≈ 0.00972 µM)
MIC90 [33]: 0.016 µg/mL (≈ 0.0194 µM)
MIC (Staphylococcus aureus [34]): > 128 µg/mL

CN[C@H](CC(C)C)C(=O)N[C@H]1C(=O)N[C@@H](CC(N)=O)C(=O)N[C@H]2C(=O)N[C@H]3C(=O)N[C@H](C(=O)N[C@H](C(=O)O)c4cc(O)cc(O)c4-c4cc3ccc4O)[C@H](O)c3ccc(c(Cl)c3)Oc3cc2cc(c3O[C@@H]2O[C@H](CO)[C@@H](O)[C@H](O)[C@H]2O[C@H]2C[C@](C)(N)[C@H](O)[C@H](C)O2)Oc2ccc(cc2Cl)[C@H]1O [VANCOMYCIN]
MIC50 (Staphylococcus aureus [2]): 1 µg/mL (≈ 0.69 µM)
MIC90 (Staphylococcus aureus [2]): 4 µg/mL (≈ 2.76 µM)
MIC50 (Staphylococcus aureus [4]): 1 µg/mL (≈ 0.69 µM)
MIC90 (Staphylococcus aureus [4]): 2 µg/mL (≈ 1.38 µM)
MIC50 [5]: 2 µg/mL (≈ 1.38 µM)
MIC90 [5]: 2 µg/mL (≈ 1.38 µM)
MIC (Staphylococcus aureus [8]): > 32 µg/mL
MIC50 [9]: 2 µg/mL (≈ 1.38 µM)
MIC90 [9]: 2 µg/mL (≈ 1.38 µM)
MIC [11]: 8 µg/mL (≈ 5.52 µM)
MIC [13]: 8 µg/mL (≈ 5.52 µM)
MIC (Staphylococcus aureus [14]): > 256 µg/mL
MIC [35]: 16 µg/mL (≈ 11 µM)
MIC90 [17]: 2 µg/mL (≈ 1.38 µM)
MIC50 (Staphylococcus aureus [26]): 1 µg/mL (≈ 0.69 µM)
MIC90 (Staphylococcus aureus [26]): 2 µg/mL (≈ 1.38 µM)
MIC (Staphylococcus aureus [36]): 8 µg/mL (≈ 5.52 µM)
MIC50 (Staphylococcus aureus [32]): 1 µg/mL (≈ 0.69 µM)
MIC90 (Staphylococcus aureus [32]): 2 µg/mL (≈ 1.38 µM)
MIC50 [33]: 1 µg/mL (≈ 0.69 µM)
MIC90 [33]: 2 µg/mL (≈ 1.38 µM)
